# Source: ChEMBL document CHEMBL2150947, “Pyrazolopyridine inhibitors of B-Raf(V600E). Part 4: rational design and kinase selectivity profile of cell potent type II inhibitors” (Bioorg Med Chem Lett, 2012)
# Key:
# [1] = target: T1, Serine/threonine-protein kinase B-raf (Homo sapiens, UniProt P15056, V600E); assay: Inhibition of full length B-Raf V600E mutant
# [2] = target: T1, Serine/threonine-protein kinase B-raf; assay: Inhibition of B-Raf V600E mutant in human Malme-3M cells assessed as ERK phosphorylation; type: cell-based
# Procedure, shortened: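 Mechanistic cellular read-out: inhibition of basal ERK phosphorylation in Malme-3M melanoma cells; IC50 taken as the mean of at least two experiments.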
# T1 sequence (P15056 2-766 V600E limits assumed): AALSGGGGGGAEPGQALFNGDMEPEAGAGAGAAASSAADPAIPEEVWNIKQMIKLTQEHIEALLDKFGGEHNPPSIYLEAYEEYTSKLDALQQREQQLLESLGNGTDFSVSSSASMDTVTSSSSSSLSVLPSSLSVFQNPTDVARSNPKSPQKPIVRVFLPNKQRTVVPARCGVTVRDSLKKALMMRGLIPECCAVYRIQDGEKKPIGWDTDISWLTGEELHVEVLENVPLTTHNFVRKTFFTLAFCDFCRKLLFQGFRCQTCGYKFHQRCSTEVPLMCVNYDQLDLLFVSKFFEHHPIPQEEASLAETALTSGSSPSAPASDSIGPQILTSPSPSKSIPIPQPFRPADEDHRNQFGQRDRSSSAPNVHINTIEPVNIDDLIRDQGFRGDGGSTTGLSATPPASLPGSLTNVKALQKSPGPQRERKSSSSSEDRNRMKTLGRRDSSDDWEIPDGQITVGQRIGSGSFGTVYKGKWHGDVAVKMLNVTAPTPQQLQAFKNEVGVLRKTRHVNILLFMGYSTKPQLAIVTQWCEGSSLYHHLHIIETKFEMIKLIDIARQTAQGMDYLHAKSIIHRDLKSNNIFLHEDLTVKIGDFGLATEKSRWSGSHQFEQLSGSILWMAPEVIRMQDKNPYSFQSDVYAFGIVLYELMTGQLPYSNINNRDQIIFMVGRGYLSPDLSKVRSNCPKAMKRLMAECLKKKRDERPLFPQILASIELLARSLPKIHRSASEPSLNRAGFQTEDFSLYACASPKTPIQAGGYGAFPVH
SMILES,IC50 [1],IC50 [2]
CC(C)(C#N)c1cccc(C(=O)Nc2ccc(F)c(C(=O)Nc3cnc4[nH]ncc4c3)c2F)c1,3.5 nM,430 nM
COc1n[nH]c2ncc(NC(=O)c3c(F)ccc(NC(=O)c4ccccc4)c3F)cc12,39 nM,> 12000 nM
COc1n[nH]c2ncc(NC(=O)c3c(F)ccc(NC(=O)c4cccc(C(C)(C)C#N)c4)c3F)cc12,,180 nM
CC(C)(C#N)c1cccc(C(=O)Nc2ccc(F)c(C(=O)Nc3cnc4[nH]ccc4c3)c2F)c1,6.8 nM,440 nM
CC(C)(C#N)c1cccc(C(=O)Nc2ccc(F)c(C(=O)Nc3cnc4[nH]nc(C5CC5)c4c3)c2F)c1,3 nM,520 nM
COc1n[nH]c2ncc(NC(=O)c3cccc(NC(=O)c4cccc(C(C)(C)C#N)c4)c3)cc12,0.9 nM,140 nM
COc1n[nH]c2ncc(NC(=O)c3cccc(NC(=O)c4cccc(C(C)(C)C#N)c4)c3F)cc12,5.1 nM,1800 nM
COc1n[nH]c2ncc(NC(=O)c3cc(NC(=O)c4ccc(Cl)c(C(F)(F)F)c4)ccc3F)cc12,1.3 nM,96 nM
COc1n[nH]c2ncc(NC(=O)c3cccc(C(=O)Nc4ccccc4)c3)cc12,80 nM,> 10000 nM
O=C(Nc1ccccc1)Nc1cccc(C(=O)Nc2cnc3[nH]ncc3c2)c1,0.7 nM,> 10000 nM

# Compounds with a lower IC50 [2], results first:
IC50 [1],IC50 [2],SMILES
6.6 nM,52 nM,COc1n[nH]c2ncc(NC(=O)c3cc(C(=O)Nc4cccc(C(F)(F)F)c4)ccc3C)cc12
1.2 nM,22 nM,COc1n[nH]c2ncc(NC(=O)c3cc(NC(=O)c4cccc(C(C)(C)C#N)c4)ccc3Cl)cc12
1 nM,20 nM,COc1n[nH]c2ncc(NC(=O)c3cc(NC(=O)c4cccc(C(C)(C)C#N)c4)ccc3F)cc12
1.9 nM,18 nM,COc1n[nH]c2ncc(NC(=O)c3cc(NC(=O)c4cccc(C(C)(C)C#N)c4)ccc3C)cc12
